The full list was thinned out, with hits kept by preference.
Lmaj promast: reduces viability of Leishmania major promastigotes; resazurin fluorescence viability; hit rate 9% among 200,000; AID 1063; inhibition, % at 10 µM; in the data active = inhibition above about 50%;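 also: promastigotes grown with compound for 44 hours at 28 °C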
S1P4 antagonist: blocks the human S1P4 receptor; O95977; S1P4-expressing cells, antagonist mode, reporter read-out; inhibition, % at 4.98 µM; hit rate 0.26% among 220,000; in the data active = inhibition above about 29%;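 also: 0% = wells stimulated with agonist and 100% = vehicle wells without agonist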
S1P3 antagonist: S1P3 (human) receptor antagonism | hit rate 0.27% among 170,000 | Q99500 | CHO S1P3 NFAT-BLA reporter, FRET fluorescence, antagonist mode | inhibition, % at 4.98 µM | AID 485;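 active = inhibition above the plate cutoff, the mean inhibition of test wells on that plate plus 3 SD, cut at about 28% in these data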;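 also: cells challenged with S1P at its EC80 of 0.8 µM; blue over green emission ratio from cleaved BLA substrate after 4 h stimulation; 0% = S1P-stimulated wells and 100% = unstimulated DMSO-only wells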
S1P4 agonist: activates the human S1P4 receptor. S1P4-expressing cell line, agonist reporter assay. activation, % at 4.98 µM. hit rate 0.35% among 220,000. AID 1509; in the data active = activation above about 11%;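 also: 0% = DMSO vehicle and 100% = reference agonist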
MDM2 E3 inh: blocks human Mdm2 ubiquitin ligase activity | Q00987 | signal enhancement, % at 5 µM | cell-based MDM2 ubiquitination luciferase reporter, 2 h; 0 = plate control, 100 = twice control, blank-subtracted | hit rate 0.11% among 210,000;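 active = signal enhancement of 30% or more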;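 also: luminescence tracks abundance of the self-degrading MDM2-luciferase fusion protein; higher signal means inhibition of MDM2 E3 ligase activity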
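System: stable MDM2–luciferase fusion reporter cells / Input: 2000 cells seeded into each well / Schedule: 4 h settle plus 2 h compound, 37 °C / Compound: single-point 5 µM / Buffer or medium: cells held in DMEM / Benchmarks: control and blank well means / Evaluation: percent signal gain over controls, blank-subtracted / Measured by: luciferase luminescence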
S1P4 antag conf: human S1P4 antagonism, confirmation; shares compounds with S1P4 antagonist; S1P4-expressing cell line, antagonist mode, reporter read-out; inhibition, % at 4.98 µM; hit rate 71% among 520; AID 1524; in the data active = inhibition above about 30%
S1P1 antag: blocks human S1P1, counter-screen for S1P4 antagonists | cell-based S1P1 antagonist counterscreen, inhibition | hit rate 37% among 520 | inhibition, % at 4.98 µM | shares compounds with S1P4 antagonist; in the data active = inhibition above about 40%;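 also: receptor stimulated with S1P near its EC80; 0% = agonist stimulated wells and 100% = vehicle only wells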
Target sequence (P21453 whole entry, looked up): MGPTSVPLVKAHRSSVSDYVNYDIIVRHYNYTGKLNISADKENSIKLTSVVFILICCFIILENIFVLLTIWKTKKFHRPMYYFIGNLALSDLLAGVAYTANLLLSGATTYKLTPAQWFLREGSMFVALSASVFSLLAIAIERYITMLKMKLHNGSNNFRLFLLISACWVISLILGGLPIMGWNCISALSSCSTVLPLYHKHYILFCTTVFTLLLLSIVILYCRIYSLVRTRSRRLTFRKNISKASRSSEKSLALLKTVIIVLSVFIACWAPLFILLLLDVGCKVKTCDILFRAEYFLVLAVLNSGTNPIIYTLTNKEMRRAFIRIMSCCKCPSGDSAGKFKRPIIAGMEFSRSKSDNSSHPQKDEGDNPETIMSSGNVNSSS
An asterisk follows results filed as active; / = no result shown.

SMILES | Lmaj promast | S1P4 antagonist | S1P3 antagonist | S1P4 agonist | MDM2 E3 inh | S1P4 antag conf | S1P1 antag
O=C1NC(=O)C(CCc2ccncc2)(C2CCCCC2)C(=O)N1 | -1.6 | -17.2 | -11.2 | 1.3 | -13.4 | / | /
COc1cc(C(CN)CC(=O)O)ccc1O (stereo not drawn) | / | 1.5 | 11.8 | 2.3 | -10.4 | / | /
COC(=O)C[C@]1(C(=O)OC)CN(C#N)N(c2ccc(Cl)cc2)C12c1ccccc1-c1ccccc12 | 100.4* | 55.4* | / | -0.8 | / | 120.1* | 87.5*
NCC1(c2ccc3c(c2)OCCO3)CCCC1 | 2.7 | -14.2 | / | 1.6 | / | / | /
C[C@@H]1O[C@@H](O[C@H]2C[C@@H](O)[C@]3(CO)[C@H]4[C@H](O)C[C@]5(C)[C@@H](C6=CC(=O)OC6)CC[C@]5(O)[C@@H]4CC[C@]3(O)C2)[C@H](O)[C@H](O)[C@H]1O | -4.9 | 32.5* | -16.4 | -2.8 | / | 58.5* | 3.8
O=c1[nH]sc2cc(F)ccc12 | 77.5* | 30.7* | -6.3 | -0.8 | -19.5 | 90.7* | 45.8*

Assay outcomes as filed in PubChem.
